Results on seven molecules are retold here after ChEMBL document CHEMBL1124294, “Nonsteroidal antiandrogens. Synthesis and structure-activity relationships of 3-substituted derivatives of 2-hydroxypropionanilides” (1988).

The source made the active and inactive calls. The rule behind the calls is not given here.

In experiment [1] the test system is Rattus norvegicus. Kind of experiment: Effect of compound on testosterone hormone level on 14-day dosing in intact rats at 25 mg/kg. It counts as functional.
For experiment [2], the system named is Rattus norvegicus. In words: Effect of compound on testosterone hormone level on 14-day dosing in intact rats; No statistically significant difference from controls. It counts as functional, organism-based.
The species named for experiment [3] is Rattus norvegicus. Kind of experiment: Agonist activity indicated by a statistically significant increase in ventral prostate gland weight compared, to control animals; NA means no statistically significant increase in ventral prostate weight compared to controls. In kind it is functional, organism-based. The procedure, abridged:
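Male rats castrated at 24 days of age, groups of five. Killed 24 h after the final dose. Seminal vesicles and ventral prostate dissected, cleaned and weighed. Value is ventral prostate weight in mg, compared with castrated vehicle controls for statistical significance.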

In experiment [4] the test system is Rattus norvegicus. Kind of experiment: Effect of compound on LH level on 14-day dosing in intact rats 25 mg/kg. In kind it is functional.
The species entered for experiment [5] is Rattus norvegicus. Kind of experiment: Effective dose required to inhibit 50 percent of androgen hormone activity in intact rat. In kind it is functional. The procedure, abridged:
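Rats dosed with vehicle 0.5% polysorbate. Killed 24 h after the last dose; seminal vesicles dissected, blotted and weighed. Percent inhibition uses a cumulative castrate control group as the 100% effect. ED50 taken from dose-response curves.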

In experiment [6] the test system is Rattus norvegicus. In words: Effect of compound on LH level on 14-day dosing in intact rats; No statistically significant difference from control. It counts as functional, organism-based.
The subject of experiment [7] is Rattus norvegicus. In words: Percent inhibition of androgen hormone activity in rat at 50 mg/kg. In kind it is functional. The procedure, abridged:
(§1)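 Rats dosed with vehicle 0.5% polysorbate. Killed 24 h after the last dose; seminal vesicles dissected, blotted and weighed. […] Percent inhibition uses a cumulative castrate control group as the 100% effect. ED50 taken from dose-response curves.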

Experiment [8] concerns Rattus norvegicus. In words: Percent inhibition of androgen hormone in rat at 25 mg/kg. In kind it is functional. The procedure, abridged: as §1
For experiment [9], the system named is Rattus norvegicus. Kind of experiment: Effect of compound on testosterone hormone level on 14-day dosing in intact rats. It counts as functional.
Experiment [10] relates to Rattus norvegicus. In words: Effect of compound on LH level on 14-day dosing in intact rats. In kind it is functional.
Experiment [11] concerns Rattus norvegicus. Kind of experiment: Percent inhibition of androgen hormone in rat at 50 mg/kg. In kind it is functional. The procedure, abridged:
as §1

Broadly, the ED50 is the dose at which the effect has come halfway, by size or by number of responders. Low values mean an effect at a small dose, high ones a need for a large dose. A word on the inhibition in vivo: it is the percentage by which the read-out fell short of the control. A low value points to a weak effect.

In turn, `CC(O)(CS(=O)(=O)c1ccc(F)cc1)C(=O)Nc1ccc(C#N)c(C(F)(F)F)c1` (centres undefined) [BICALUTAMIDE] gave a Testosterone in experiment [1] of 3.97 ng/mL. For the same molecule, in [2], the Testosterone result was “inactive”. In addition, the Weight result in experiment [3] was “inactive”. The molecule also registered an LH in [4] of 1.04 ng/mL. The ED50 in [5] stood at 0.5 mg/kg. The LH result in experiment [6] was “inactive”.

Consider `CC(O)(CSc1ccc(F)cc1)C(=O)Nc1ccc(C#N)c(C(F)(F)F)c1` (centres undefined), for which, in experiment [3], the Weight result is “Not significant”. This molecule yielded an ED50 in experiment [5] of 0.5 mg/kg.

In the case of `CC(O)(CSc1ccccc1)C(=O)Nc1ccc([N+](=O)[O-])cc1` (centres undefined), in experiment [7], the inhibition in vivo at 50 mg/kg turned out to be 11%.

`CC(O)(CSc1ccccc1)C(=O)Nc1ccc(Cl)c(Cl)c1` (centres undefined) showed an inhibition in vivo at 25 mg/kg in [8] of 44%.

Regarding `CC(C)C(=O)Nc1ccc([N+](=O)[O-])c(C(F)(F)F)c1` [FLUTAMIDE], the Testosterone in experiment [9] was under 0.01 ng/mL; in experiment [1], 7.61 ng/mL. Also, the Weight result in [3] is “inactive”. In addition, the LH in experiment [4] was 9 ng/mL; in experiment [10] it was under 0.01 ng/mL. This molecule also yielded an ED50 in [5] of 2 mg/kg.

For the molecule `CC(O)(CSc1ccccc1)C(=O)Nc1ccc(Cl)c([N+](=O)[O-])c1` (centres undefined), the Weight result in experiment [3] was “Not significant”. This molecule gave an inhibition in vivo at 50 mg/kg in [11] of 36%.

In turn, `CC(O)(CS(=O)(=O)c1ccc(F)cc1)C(=O)Nc1ccc([N+](=O)[O-])c(C(F)(F)F)c1` (centres undefined) returned an ED50 in [5] of 0.4 mg/kg.
